High-throughput results: PubChem BioAssay, several laboratories
Most compounds without a hit are left out; they make up all but 2.1% or so of the library.
DNMT1 block = inhibitors of human DNMT1; DNMT1 molecular beacon, Hinp1I cleavage, fluorescence; inhibition (reported as % activation of signal), % at 10 µM; 360,000 tested, 0.83% active; P26358; in the data active means inhibition above about 50%
LMPTP inh = LMPTP (human) inhibition. P24666. recombinant LMPTP-A, OMFP fluorogenic substrate, fluorescence intensity. inhibition, % at 20 µM. 360,000 tested, 0.22% active;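 active means compounds that cut the enzyme signal by at least half of the control window in the single-dose screen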
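Assay system: LMPTP-A phosphatase enzyme | Input: 0.625 nM enzyme | Also added: Fluorogenic phosphatase substrate OMFP at 400 µM final | Compound dosing: One test concentration per compound, 20 µM, with 3% DMSO overall | Schedule: 50 min enzyme reaction at room temperature, protected from light | Signal: Fluorescence intensity | Benchmarks: no-enzyme and uninhibited controls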
Scp-1 inhibitor = Scp-1 (human) phosphatase inhibition; Q9GZU7; Recombinant Scp1, phosphopeptide, malachite green phosphate absorbance; inhibition, % at 20 µM; 340,000 tested, 0.88% active; AID 493091;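 active means inhibition above about 50% at 20 µM, limit read from the data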
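System: SCP-1 catalytic domain; Reagent: Phospho 17-mer peptide substrate; Doses: one concentration, 20 µM, with 1.0% DMSO; Incubation: 45 min room-temperature reaction, 5 min colour, 30 min stabiliser; Signal: Phosphate-binding colour reagent, absorbance read at 630 nm.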
GRK2 inh = human GRK2 inhibition via aptamer displacement | P25098 | bead flow cytometry, FAM-aptamer displacement from GRK2 | inhibition of aptamer binding, % at 10 µM | 330,000 tested, 0.59% active | AID 488847;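 active means inhibition of aptamer binding above 40%, roughly 3 SD of noise, on plates passing a quality check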;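 further: median bead fluorescence of bound FAM aptamer so fluorescent compounds give negative values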
STEP inh = inhibitors of human striatal-enriched phosphatase STEP; recombinant STEP, OMFP fluorogenic substrate, fluorescence; 360,000 tested, 0.25% active; inhibition, % at 20 µM;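 active means inhibition at 20 µM, scaled per plate between control wells, above about 37%, limit read from the data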
Target sequence (P54829 whole entry, looked up): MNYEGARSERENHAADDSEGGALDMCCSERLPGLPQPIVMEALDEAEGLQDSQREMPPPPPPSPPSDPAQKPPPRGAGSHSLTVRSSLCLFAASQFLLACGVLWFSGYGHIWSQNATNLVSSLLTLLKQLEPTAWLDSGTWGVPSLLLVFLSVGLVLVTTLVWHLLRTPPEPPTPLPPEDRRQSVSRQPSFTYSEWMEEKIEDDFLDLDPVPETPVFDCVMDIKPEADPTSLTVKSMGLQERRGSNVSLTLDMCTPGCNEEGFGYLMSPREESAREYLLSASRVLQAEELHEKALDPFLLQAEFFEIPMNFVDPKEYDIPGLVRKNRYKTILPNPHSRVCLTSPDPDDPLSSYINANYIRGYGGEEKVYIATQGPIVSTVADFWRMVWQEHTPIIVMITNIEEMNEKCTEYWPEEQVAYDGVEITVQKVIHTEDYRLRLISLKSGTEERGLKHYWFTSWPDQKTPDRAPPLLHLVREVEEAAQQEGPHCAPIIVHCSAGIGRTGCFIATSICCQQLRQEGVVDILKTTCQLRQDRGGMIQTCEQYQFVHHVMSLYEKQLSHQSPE
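System: STEP phosphatase, cell-free reaction; Buffer or medium: Bis-Tris pH 6.0 buffer with DTT, detergent; Incubation: 20 min at room temperature, dark; Measured by: fluorescence, 480/540 nm.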
SUMO1 PPI mod = modulators of human SUMO1-mediated protein-protein interactions. P63165. 360,000 tested, 0.33% active. SUMO1 binding to a labelled peptide, TR-FRET, 1 h. AID 602429. inhibition, % at 20 µM; in the data active means inhibition above about 37%
Target sequence (P63165 whole entry, looked up): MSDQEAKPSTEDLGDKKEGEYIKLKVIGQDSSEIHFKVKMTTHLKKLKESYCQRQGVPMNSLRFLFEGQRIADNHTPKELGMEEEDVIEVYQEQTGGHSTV
Each line names hits and unclear results; the compound was inactive in the other large screens; ! = not confirmed by another sample.

CCOc1cc(C(=O)OCC(=O)c2c(C)[nH]c3ccccc23)ccc1OCC(=O)N1CCOCC1	SUMO1 PPI mod 39.0
COc1ccc(C2NC(=S)NC(C)=C2C(=O)Nc2ccccn2)cc1 (centres undefined)	SUMO1 PPI mod 57
OC[C@H]1O[C@@H](c2nc3ccc(-c4nc(-c5ccc(Br)cc5)no4)cc3[nH]2)C[C@@H]1O	none (no result: Scp-1 inhibitor, GRK2 inh)
COc1cccc(-c2cnc(C(O)c3ccc(Cl)cc3)[nH]2)c1 (centres undefined)	none (no result: Scp-1 inhibitor, GRK2 inh)
CC1(C(=O)NS(=O)(=O)Cc2ccccc2)CCN1C(=O)Cc1ccccc1Cl (centres undefined)	none (no result: Scp-1 inhibitor, GRK2 inh)
COc1cc(C(O)c2nc(-c3ccccc3OC)cs2)ccc1F (centres undefined)	none (no result: Scp-1 inhibitor, GRK2 inh)
O=C(O)c1ccc(-c2ccc(/C=N/Nc3ccc([N+](=O)[O-])cc3)o2)cc1	Scp-1 inhibitor 85
O=C(O)C1C2C=CC(O2)C1C(=O)NCCC1=CCCCC1 (centres undefined)	DNMT1 block 53
COc1cc(Nc2ccn3nccc3n2)cc(OC)c1OC	none (no result: Scp-1 inhibitor, GRK2 inh)
COc1ccc(OCC(=O)Nc2ccc(N3CCCCC3)cc2)cc1	none
CCOC(=O)[C@]12CCC=C1N(CCC1=CCCCC1)C(=O)[C@H](CC(=O)N1CCCCC1)C2	none (no result: DNMT1 block, Scp-1 inhibitor, GRK2 inh, STEP inh)
O=C1C(=Cc2cn(-c3ccccc3)nc2-c2ccc(OCc3ccccc3F)cc2)SC(=S)N1CCS(=O)(=O)O	LMPTP inh 88.7, SUMO1 PPI mod 88.1 (no result: Scp-1 inhibitor, GRK2 inh)
Cc1ccc([N+](=O)[O-])cc1NC(=O)Cc1ccc(F)cc1	none
C[C@]12c3[nH]c4cc(-c5ccco5)ccc4c3CCN1C(=O)[C@@H](CC(=O)NCCCn1ccnc1)C[C@@H]2C(=O)N1CCCCC1	GRK2 inh 52
Cc1cccc(C)c1NC(=O)NS(=O)(=O)c1ccccc1	none (no result: Scp-1 inhibitor, GRK2 inh)
CSCCC(C(=O)NCc1ccccc1)n1c(Cc2cc(F)cc(F)c2)nc2ccccc21 (centres undefined)	none (no result: DNMT1 block, Scp-1 inhibitor, GRK2 inh, STEP inh)
CN1C(=O)N(CC(=O)c2ccc3c(c2)OCO3)C(=O)C12CCCCC2	none (no result: Scp-1 inhibitor, GRK2 inh)
Nc1nonc1-n1nnc(C(=O)N/N=C/c2cc(Cl)ccc2O)c1CN1CCCCCC1	DNMT1 block 50 (no result: Scp-1 inhibitor)
O=c1c2cc(Cl)ccc2nc(-c2ccc(Cl)c(Cl)c2)n1O	LMPTP inh 54
COc1ccc(C(=O)Nc2ccc(NC(=O)c3cccs3)cn2)cc1	SUMO1 PPI mod 46
CC1OC2CC(=O)OC2C2=C1C(=O)c1c(O)cccc1C2=O (centres undefined)	DNMT1 block 75 (no result: Scp-1 inhibitor, GRK2 inh)
CCCCCC(=O)Nc1ccc(S(=O)(=O)Nc2cc(OC)nc(OC)n2)cc1	none
CC(=O)N1CCc2c(sc(NC(=O)C3CC3)c2-c2nc3ccccc3s2)C1	none
Cc1ccc(/C=C/c2nc3sc(C(=O)O)c(C)c3c(=O)[nH]2)cc1[N+](=O)[O-]	LMPTP inh 64.4, Scp-1 inhibitor 89.4, STEP inh 99.0
CN(C)c1ccc(/C=N/NC(=O)c2nnn(-c3nonc3N)c2COc2ccc(F)cc2)cc1	LMPTP inh 51
COc1ccc(C(C)=O)cc1CN1C(=O)C(C)ON=C1c1ccccn1 (centres undefined)	none (no result: Scp-1 inhibitor, GRK2 inh)
COC(=O)C1C2C=CC(C3CC23)C1C(=O)OCC(=O)c1ccccc1 (centres undefined)	SUMO1 PPI mod 45
CCOC(=O)Cc1csc(SCn2nnc3ccccc3c2=O)n1	none
CCOc1ccccc1OCCCC(=O)Nc1cc(S(=O)(=O)N2CCCCC2)ccc1C	none (no result: Scp-1 inhibitor, GRK2 inh)
CNC(=S)N/N=C/c1ccc(-c2ccc(C(=O)O)cc2)o1	Scp-1 inhibitor 52
Nc1c(/C=C2/C=CC(=O)C(O)=C2)c(=O)nc2sc(CC(=O)N3CCCC3)nn12	Scp-1 inhibitor 88
CC1=NOC(=O)/C1=C\c1ccc(-c2ccc(Br)cc2)o1	DNMT1 block 61 (no result: GRK2 inh)
N#CCOc1ccccc1/C=N/n1nnnc1N	none
CCCN1C(=O)CC(c2ccc(OC)c(OC)c2)C1=O (centres undefined)	LMPTP inh 47 (no result: Scp-1 inhibitor, GRK2 inh)
O=S(=O)(O)c1cc(Cl)cc(N=Nc2ccc(O)cc2O)c1O	DNMT1 block 68, LMPTP inh 50, Scp-1 inhibitor 73 (no result: GRK2 inh)
CCOC(=O)c1c(NC(=O)CSc2nnc(C)c(=O)[nH]2)sc(C)c1-c1ccc(C)cc1	SUMO1 PPI mod 38
N#Cc1c(NC(=O)c2ccc(Br)o2)n(-c2ccccc2)c2nc3ccccc3nc12	DNMT1 block 51.2
COCCNC(=O)C1(C)CCCN(Cc2noc(-c3ccccc3OC)n2)C1 (centres undefined)	none (no result: Scp-1 inhibitor, GRK2 inh)
N#C/C(=C\c1cccc([N+](=O)[O-])c1)c1nnc2n1CCCCC2	GRK2 inh 100.0
CCOC(=O)C1=CCC(c2ccc(N(CC)CC)cc2)N(S(=O)(=O)c2ccc(C)cc2)C1c1ccc([N+](=O)[O-])cc1 (centres undefined)	none (no result: DNMT1 block, Scp-1 inhibitor, GRK2 inh, STEP inh)
COc1ccc(CCNC(=O)CSc2nc3[nH]ncc3c(=O)n2-c2ccccc2Br)cc1OC	none
Cc1ccc(-n2c(C)cc(/C=N/Nc3ccc([N+](=O)[O-])cn3)c2C)cc1	Scp-1 inhibitor 102
C[n+]1c2cc(N)ccc2cc2ccc(N)cc21	DNMT1 block active, SUMO1 PPI mod 78.4! (no result: GRK2 inh)
Cc1cccc(Nc2cc(C)c3c(O)cccc3n2)c1C	LMPTP inh 69
CCCCn1c(O)c2n(c1=O)Cc1ccccc1N=C2c1ccc(C)cc1	none (no result: Scp-1 inhibitor, GRK2 inh)
CC(C)(C)C(=O)Nc1ccc(C(=O)Nc2cc(NC(=O)c3ccc(NC(=O)C(C)(C)C)cc3)cc(C(=O)O)c2)cc1	none
NC(CSC(c1ccccc1)(c1ccccc1)c1ccc2c(c1)OCO2)C(=O)O (centres undefined)	DNMT1 block 51.5 (no result: Scp-1 inhibitor, GRK2 inh)
CCOC(=O)[C@]12CCCC=C1N(Cc1ccc3c(c1)OCO3)C(=O)[C@H](CC(=O)NCc1cccc(C(F)(F)F)c1)C2	none (no result: DNMT1 block, Scp-1 inhibitor, GRK2 inh, STEP inh)
O=C(N[C@@H]1CC[C@@H](CCNC(=O)C2CCOCC2)O[C@@H]1CO)c1ccncc1	none (no result: DNMT1 block, Scp-1 inhibitor, GRK2 inh, STEP inh)
CCOCCc1nnc(NC(=O)C(C)Oc2ccccc2)s1 (centres undefined)	none
COc1ccccc1/C=C/C=N/n1c(-c2n[nH]c3c2CCC3)n[nH]c1=S	none
CC1(OC(=O)C2CCCC2)C(=O)C=C2C=C3CCCN3C=C2C1=O (centres undefined)	none (no result: DNMT1 block, LMPTP inh, Scp-1 inhibitor, STEP inh, SUMO1 PPI mod)
O=C(OCC1CCC=CO1)C1CCC=CO1 (centres undefined)	none (no result: GRK2 inh)
Oc1[nH]c2ccccc2c1N=Nc1ccccc1	none
